Results as given in ChEMBL document CHEMBL1123985, “Oral absorption of cephalosporin antibiotics. 1. Synthesis, biological properties, and oral bioavailability of 7-(arylacetamido)-3-chloro cephalosporins in animals” (J Med Chem, 1988).
Converted amounts (≈) assume the structure as drawn.

What was measured:
[1] = Oral bioavailability in mouse; assay type: ADME, organism-based; conditions: in vivo
Procedure, shortened: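 Male Cox mice given water and liquid diet overnight; 20 mg/kg in saline (2 mg/mL) sc or orally; urine from collection cages plus bladder contents over 2 h; activity by agar well assay with Bacillus subtilis ATCC 6633. Bioavailability from percent dose excreted in urine after oral vs parenteral dosing.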

Escherichia coli = test: Minimum inhibitory concentration against EC14 strain Escherichia coli; assay type: functional
Klebsiella aerogenes = test: Minimum inhibitory concentration against EB17 strain of Enterobacter aerogenes; assay type: functional
Klebsiella pneumoniae = test: Minimum inhibitory concentration against X68 strain of Klebsiella pneumoniae; assay type: functional
Salmonella = test: Minimum inhibitory concentration against X514 strain of Salmonella; assay type: functional
[2] = Minimum inhibitory concentration against N9 strain of Shigella sonnei; assay type: functional
[3] = test system: Staphylococcus epidermidis; test: Minimum inhibitory concentration against 222 strain of Staphylococcus epidermidis; assay type: functional
[4] = test system: Staphylococcus epidermidis; test: Minimum inhibitory concentration against Epil strain of Staphylococcus epidermidis; assay type: functional
Staphylococcus aureus [5] = test: Minimum inhibitory concentration against S13E strain of Staphylococcus aureus; assay type: functional
Staphylococcus aureus [6] = test: Minimum inhibitory concentration against V41 strain of Staphylococcus aureus; assay type: functional
Staphylococcus aureus [7] = test: Minimum inhibitory concentration against X1.1 strain of Staphylococcus aureus; assay type: functional
Streptococcus pyogenes [8] = test: Minimum inhibitory concentration against Streptococcus pyogenes C203; assay type: functional
Haemophilus influenzae [9] = test: (§1) Minimum inhibitory concentration against sens CL strain of Haemophilus influenzae; assay type: functional
Haemophilus influenzae [10] = test: (§2) Minimum inhibitory concentration against res 76 strain of Haemophilus influenzae; assay type: functional
Streptococcus pneumoniae [11] = test: Minimum inhibitory concentration against Park strain of Streptococcus pneumoniae
[12] = Area under plasma concentration vs time curve observed in Rhesus monkeys after, iv administration of single 30 mg/kg dose; assay type: ADME, organism-based, Macaca mulatta; design: dose 30 mg/kg, route intravenous; conditions: rhesus monkey
Procedure, shortened: (§3)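 Rhesus monkeys, adult males, six animals per compound, each given drug orally and iv; fasted overnight. Single 30 mg/kg solution doses, by nasogastric tube (in water) or saphenous vein (in isotonic lactated Ringer). Plasma sampled at intervals, frozen at -70 °C, antibacterial activity by microbiological assay. AUC in μg min/mL; oral bioavailability from oral vs iv AUC.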

[13] = Area under plasma concentration vs time curve observed in Rhesus monkeys after oral administration of single 30 mg/kg dose; assay type: ADME, organism-based, Macaca mulatta; design: dose 30 mg/kg, route oral; conditions: rhesus monkey; procedure, shortened: as §3
Canis familiaris [14] = test: Area under plasma concentration vs time curve observed in female mongrel dogs after, iv administration of single 15 mg/kg dose; assay type: ADME, organism-based, Canis lupus familiaris; design: dose 15 mg/kg, route intravenous; conditions: dog, in vivo
Procedure, shortened: (§4)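 Six female mongrel dogs (14-23 kg) fasted overnight, bladder catheterized; single 15 mg/kg solution doses by stomach tube (in water, total 500 mL) or cephalic vein (saline or pH 6.0 NaCl/phosphate/acetate buffer). Plasma sampled at intervals; activity by disk-plate agar diffusion against E. coli MB 3804, standards in dog serum or buffer. AUC μg min/mL, mean ± SEM; BA from iv vs po AUC and urinary recovery.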

Canis familiaris [15] = test: Area under plasma concentration vs time curve observed in female mongrel dogs after, oral administration of single 15 mg/kg dose; assay type: ADME, organism-based, Canis lupus familiaris; design: dose 15 mg/kg, route oral; conditions: dog, in vivo; procedure, shortened: as §4
[16] = Area under plasma concentration vs time curve observed in rats for 0-3 h; assay type: ADME; design: time < 3 hr; conditions: rat
Procedure, shortened: (§5)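 Rats, jugular vein cannulated (two per group), test compound iv 20 mg/kg; probenecid 100 mg/kg iv 5 min before in treated groups. Heparinized plasma sampled at 5, 20, 40 min and 1, 2, 3 h, assayed microbiologically (B. subtilis agar well). AUC 0-3 h in μg min/mL; half-life in min.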

[17] = Bioavailability in rat; assay type: ADME, organism-based; conditions: in vivo
Procedure, shortened: (§6)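 Male Wistar rats (200-300 g), jugular-cannulated, upper GI emptied by light cycle; 20 mg/kg in saline (6 mg/mL) sc or orally. Urine collected in wire-bottom cages, assayed by B. subtilis agar well method. Mean ± SD recovery with N and range; bioavailability = oral over mean sc recovery.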

[18] = Mean plasma levels in rats 1 hr after iv administration of 100 mg/kg of probenecid 5 min prior to test compound; assay type: ADME, organism-based; design: dose 100 mg/kg, route intravenous; conditions: rat, read-out: Plasma levels; procedure, shortened: as §5
[19] = Mean plasma levels in rats 2 hr after iv administration of 100 mg/kg of probenecid 5 min prior to test compound; assay type: ADME, organism-based; design: dose 100 mg/kg, route intravenous; conditions: rat, read-out: Plasma levels; procedure, shortened: as §5
[20] = Mean plasma levels in rats 3h after intravenous administration of 20 mg/kg of compound; assay type: ADME, organism-based; design: dose 20 mg/kg, route intravenous; conditions: rat, read-out: Plasma levels; procedure, shortened: as §5
[21] = Mean plasma levels in rats 40 min after iv administration of 100 mg/kg of probenecid 5 min prior to test compound; assay type: ADME, organism-based; design: dose 100 mg/kg, route intravenous; conditions: rat, read-out: Plasma levels; procedure, shortened: as §5
[22] = Mean plasma levels in rats at a time 5 min after iv administration of 100 mg/kg of probenecid 5 min prior to test compound; assay type: ADME, organism-based; design: dose 100 mg/kg, route intravenous; conditions: rat, read-out: Plasma levels; procedure, shortened: as §5
[23] = Mean plasma levels in rats 20 min after iv administration of 100 mg/kg of probenecid 5 min prior to test compound; assay type: ADME, organism-based; design: dose 100 mg/kg, route intravenous; conditions: rat, read-out: Plasma levels; procedure, shortened: as §5
[24] = Oral bioavailability in Rhesus monkey; assay type: ADME, organism-based, Macaca mulatta; conditions: in vivo; procedure, shortened: as §3
[25] = Percent of urinary recovery in rats after, oral administration of single 20 mg/kg dose in solution (N,range); assay type: ADME, organism-based; design: dose 20 mg/kg, route oral; conditions: rat, urine, read-out: Recovery; procedure, shortened: as §6
[26] = Percent of urinary recovery in rats after, sc administration of single 20 mg/kg dose in solution (N,range); assay type: ADME, organism-based; design: dose 20 mg/kg, route subcutaneous; conditions: rat, urine, read-out: Recovery; procedure, shortened: as §6
[27] = Dose in urine (24-h urine excretion) in female mongrel dogs after oral administration of single 15 mg/kg dose; assay type: ADME, organism-based, Canis lupus familiaris; design: dose 15 mg/kg, route oral; conditions: dog
Procedure, shortened: (§7)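 Female mongrel dogs (n=6), bladder catheter; urine collected at intervals after single 15 mg/kg iv or oral solution dose, frozen; antibiotic activity by disk-plate agar diffusion against E. coli MB 3804 with standards in pH 6.0 buffer; percent of dose recovered in urine.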

[28] = Half-life of the compound; assay type: ADME; procedure, shortened: as §5
[29] = as §1; assay type: functional
[30] = as §2; assay type: functional
[31] = Dose in urine (24-h urine excretion) in female mongrel dogs after iv administration of single 15 mg/kg dose; assay type: ADME, organism-based, Canis lupus familiaris; design: dose 15 mg/kg, route intravenous; conditions: dog; procedure, shortened: as §7
Staphylococcus aureus [32] = test: Minimum inhibitory concentration against 3055 strain of Staphylococcus aureus
Streptococcus pyogenes [33] = test: Minimum inhibitory concentration against C203 strain of Streptococcus pyogenes
Streptococcus pneumoniae [34] = test: Minimum inhibitory concentration against park strain of Streptococcus pneumoniae

Work on `CC1=C(C(=O)O)N2C(=O)[C@@H](NC(=O)COc3ccccc3)[C@H]2SC1` yielded a bioavailability [1] of 37%, an MIC (Escherichia coli) greater than 128 µg/mL and an MIC (Klebsiella aerogenes) greater than 128 µg/mL. It also gave an MIC (Klebsiella pneumoniae) greater than 128 µg/mL, an MIC (Salmonella) greater than 128 µg/mL and an MIC [2] greater than 128 µg/mL. The MIC [3] was 4 µg/mL (≈ 11.5 µM), the MIC [4] was 16 µg/mL (≈ 45.9 µM) and the MIC (Staphylococcus aureus [5]) was greater than 128 µg/mL. The MIC (Staphylococcus aureus [6]) was 32 µg/mL (≈ 91.9 µM), the MIC (Staphylococcus aureus [7]) was 2 µg/mL (≈ 5.74 µM) and the MIC (Streptococcus pyogenes [8]) was 2 µg/mL (≈ 5.74 µM). The MIC (Haemophilus influenzae [9]) was 16 µg/mL (≈ 45.9 µM), the MIC (Haemophilus influenzae [10]) was 8 µg/mL (≈ 23 µM) and the MIC (Streptococcus pneumoniae [11]) was 2 µg/mL (≈ 5.74 µM).

Work on `Nc1nc(CC(=O)N[C@@H]2C(=O)N3C(C(=O)O)=C(Cl)CS[C@H]23)cs1` yielded an AUC [12] of 50300 ng·h/mL, an AUC [13] of 2170 ng·h/mL and an AUC (Canis familiaris [14]) of 33200 ng·h/mL. For the same compound, the AUC (Canis familiaris [15]) was 9330 ng·h/mL, the AUC at 3 h [16] was 35400 ng·h/mL and the bioavailability [1] was 64%. The bioavailability [17] was 19.2%, the concentration at 1 h [18] was 9800 ng/mL and the concentration at 2 h [19] was 1800 ng/mL. The concentration at 3 h [20] was less than 1300 ng/mL, the concentration at 40 min [21] was 15600 ng/mL and the concentration at 5 min [22] was 57500 ng/mL. The concentration at 20 min [23] was 32000 ng/mL, the bioavailability [24] was 4.2% and the dose excreted [25] was 16.2%. It also gave a dose excreted [26] of 84.3%, a dose excreted [27] of 10% and a half-life [28] of 23.5 min. The MIC (Klebsiella aerogenes) was 8 µg/mL (≈ 21.3 µM), the MIC (Salmonella) was 0.25 µg/mL (≈ 0.667 µM) and the MIC [2] was 4 µg/mL (≈ 10.7 µM). For the same compound, the MIC [3] was 2 µg/mL (≈ 5.34 µM), the MIC [4] was 8 µg/mL (≈ 21.3 µM) and the MIC (Staphylococcus aureus [7]) was 2 µg/mL (≈ 5.34 µM). For the same compound, the MIC (Streptococcus pyogenes [8]) was 0.125 µg/mL (≈ 0.333 µM), the MIC [29] was 1 µg/mL (≈ 2.67 µM) and the MIC [30] was 1 µg/mL (≈ 2.67 µM). For the same compound, the dose excreted [31] was 36%, the MIC (Staphylococcus aureus [32]) was 1 µg/mL (≈ 2.67 µM) and the MIC (Streptococcus pyogenes [33]) was 0.25 µg/mL (≈ 0.667 µM). It also gave an MIC (Streptococcus pneumoniae [34]) of 0.5 µg/mL (≈ 1.33 µM) and an MIC (Streptococcus pneumoniae [11]) of 0.25 µg/mL (≈ 0.667 µM).
